Test results reported in ChEMBL document CHEMBL1149822, “Synthesis, antimicrobial and anti-inflammatory activities of some 1,2,4-triazolo[3,4-b][1,3,4]thiadiazoles and 1,2,4-triazolo[3,4-b][1,3,4]thiadiazines bearing trichlorophenyl moiety” (2008).
Values after ≈ are worked out from the molar mass of the structure shown.

Legend:
Assay type in all cases: functional
[1] = tested on: Trichophyton mentagrophytes; assay: Antifungal activity against Trichophyton mentagrophytes at […] ug/ml after 3 to 4 days; conditions: read-out: IZ
Aspergillus flavus [2] = assay: Antifungal activity against Aspergillus flavus NCIM 524 at […] ug/ml after 3 to 4 days; conditions: read-out: IZ
Escherichia coli [3] = assay: microbe, parasite or virus in culture; conditions: ATCC25922, read-out: IZ
Staphylococcus aureus [4] = assay: Antibacterial activity against Staphylococcus aureus ATTC 25923 after 16 to 18 hrs by serial plate dilution method
Outline: (§1)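 Serial dilutions were made in Mueller-Hinton broth in tubes, adjusted to […] with phosphate buffer, and inoculated with a standardized bacterial suspension. Tubes were incubated at 37 °C for 16–18 h. MIC was taken as the lowest concentration with no visible growth.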

Rattus norvegicus = assay: Antiinflammatory activity against carrageenan-induced paw oedema in albino rat at 50 mg/kg, po relative to control
Outline: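 Albino rats of 180–250 g were fasted 18 h and placed in groups of six. Samples were suspended in 2% w/v acacia mucilage, and the vehicle group served as control. 30 min after dosing, carrageenan (1 mg mL⁻¹, 0.1 mL) was injected subcutaneously into the right hind paw. Paw volume was measured immediately and at 3 h, and % oedema inhibition was calculated versus vehicle controls.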

[5] = tested on: Trichophyton mentagrophytes; assay: Antifungal activity against Trichophyton mentagrophytes by serial plate dilution method
Pseudomonas aeruginosa [6] = assay: Antibacterial activity against Pseudomonas aeruginosa ATTC 27853 after 16 to 18 hrs by serial plate dilution method; conditions: ATCC27853; outline: as §1
Aspergillus flavus [7] = assay: Antifungal activity against Aspergillus flavus NCIM 524 by serial plate dilution method
Outline: (§2)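 Agar of peptone 1 g, D-glucose 4 g and agar 2 g per 100 mL water, pH 5.7, was lawned with a fungal spore suspension in normal saline. The excess was decanted and plates were dried at 37 °C for 1 h. Wells were punched and compounds in DMSO were added, with a DMSO control. Plates were run in triplicate at 37 °C for 3–4 days, and the inhibition zone diameter was measured.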

Talaromyces marneffei [8] = assay: Antifungal activity against Penicillium marneffei by serial plate dilution method; outline: as §2
Staphylococcus aureus [9] = assay: Antibacterial activity against Staphylococcus aureus ATTC 25923 at […] ug/ml after 3 to 4 days; conditions: read-out: IZ
Pseudomonas aeruginosa [10] = assay: microbe, parasite or virus in culture; conditions: ATCC27853, read-out: IZ
Aspergillus fumigatus [11] = assay: Antifungal activity against Aspergillus fumigatus NCIM 902 at […] ug/ml after 3 to 4 days; conditions: read-out: IZ
Aspergillus fumigatus [12] = assay: Antifungal activity against Aspergillus fumigatus NCIM 902 by serial plate dilution method
Escherichia coli [13] = assay: Antibacterial activity against Escherichia coli ATTC 25922 after 16 to 18 hrs by serial plate dilution method; conditions: ATCC25922; outline: as §1
Klebsiella pneumoniae [14] = assay: Antibacterial activity against Klebsiella pneumoniae after 16 to 18 hrs by serial plate dilution method; outline: as §1
Klebsiella pneumoniae [15] = assay: microbe, parasite or virus in culture; conditions: read-out: IZ
Talaromyces marneffei [16] = assay: Antifungal activity against Penicillium marneffei at […] ug/ml after 3 to 4 days; conditions: read-out: IZ
Aspergillus flavus [17] = assay: Antifungal activity against Aspergillus flavus NCIM 524 at 12 ug/ml after 3 to 4 days; conditions: read-out: IZ; outline: as §2
Staphylococcus aureus [18] = assay: Antibacterial activity against Staphylococcus aureus ATTC 25923 at 12 ug/ml after 3 to 4 days; conditions: read-out: IZ
Outline: (§3)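 Agar well diffusion. Plates were seeded with a bacterial suspension, the excess was decanted and plates were dried at 37 °C for 1 h. Wells were punched and compounds in DMSO were added, with DMSO wells as control. Plates were run in triplicate at 37 °C for 3–4 days and zones of inhibition were scored.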

Escherichia coli [19] = assay: Antibacterial activity against Escherichia coli ATTC 25922 at 12 ug/ml after 3 to 4 days; conditions: ATCC25922, read-out: IZ; outline: as §3
[20] = tested on: Trichophyton mentagrophytes; assay: Antifungal activity against Trichophyton mentagrophytes at 12 ug/ml after 3 to 4 days; conditions: read-out: IZ; outline: as §2
Talaromyces marneffei [21] = assay: Antifungal activity against Penicillium marneffei at 12 ug/ml after 3 to 4 days; conditions: read-out: IZ; outline: as §2

SMILES	MIC (Staphylococcus aureus [4]) [µg/mL]	MIC [5] [µg/mL]	MIC (Pseudomonas aeruginosa [6]) [µg/mL]	MIC (Aspergillus flavus [7]) [µg/mL]	MIC (Talaromyces marneffei [8]) [µg/mL]	MIC (Aspergillus fumigatus [12]) [µg/mL]	MIC (Escherichia coli [13]) [µg/mL]	MIC (Klebsiella pneumoniae [14]) [µg/mL]	zone of inhibition at 6.25 µg/mL [1] [mm]	zone of inhibition at 6.25 µg/mL (Aspergillus flavus [2]) [mm]	zone of inhibition at 6.25 µg/mL (Escherichia coli [3]) [mm]	inhibition in vivo at 50 mg/kg (Rattus norvegicus) [%]	zone of inhibition at 6.25 µg/mL (Staphylococcus aureus [9]) [mm]	zone of inhibition at 6.25 µg/mL (Pseudomonas aeruginosa [10]) [mm]	zone of inhibition at 6.25 µg/mL (Aspergillus fumigatus [11]) [mm]	zone of inhibition at 6.25 µg/mL (Klebsiella pneumoniae [15]) [mm]	zone of inhibition at 6.25 µg/mL (Talaromyces marneffei [16]) [mm]	zone of inhibition at 12 µg/mL (Aspergillus flavus [17]) [mm]	zone of inhibition at 12 µg/mL (Staphylococcus aureus [18]) [mm]	zone of inhibition at 12 µg/mL [20] [mm]	other results
Clc1cc(Cl)c(Cl)c(-c2nnc3sc(-c4ccncc4)nn23)c1	6.25 (≈ 16.3 µM)	6.25 (≈ 16.3 µM)	6.25 (≈ 16.3 µM)	6.25 (≈ 16.3 µM)	6.25 (≈ 16.3 µM)	6.25 (≈ 16.3 µM)	6.25 (≈ 16.3 µM)	6.25 (≈ 16.3 µM)	16	16	16	11.3	16	16	16	16	16	–	–	–	–
Clc1cc(Cl)c(Cl)c(-c2nnc3sc(COc4ccccc4)nn23)c1	6.25 (≈ 15.2 µM)	12 (≈ 29.1 µM)	6.25 (≈ 15.2 µM)	12 (≈ 29.1 µM)	6.25 (≈ 15.2 µM)	6.25 (≈ 15.2 µM)	6.25 (≈ 15.2 µM)	6.25 (≈ 15.2 µM)	–	–	16	–	16	16	16	16	16	11	–	11	–

Now from value to molecule, other results behind:

MIC (Staphylococcus aureus [4]) [µg/mL]	MIC [5] [µg/mL]	MIC (Pseudomonas aeruginosa [6]) [µg/mL]	MIC (Aspergillus flavus [7]) [µg/mL]	MIC (Talaromyces marneffei [8]) [µg/mL]	MIC (Aspergillus fumigatus [12]) [µg/mL]	MIC (Escherichia coli [13]) [µg/mL]	MIC (Klebsiella pneumoniae [14]) [µg/mL]	SMILES	zone of inhibition at 6.25 µg/mL [1] [mm]	zone of inhibition at 6.25 µg/mL (Aspergillus flavus [2]) [mm]	zone of inhibition at 6.25 µg/mL (Escherichia coli [3]) [mm]	inhibition in vivo at 50 mg/kg (Rattus norvegicus) [%]	zone of inhibition at 6.25 µg/mL (Staphylococcus aureus [9]) [mm]	zone of inhibition at 6.25 µg/mL (Pseudomonas aeruginosa [10]) [mm]	zone of inhibition at 6.25 µg/mL (Aspergillus fumigatus [11]) [mm]	zone of inhibition at 6.25 µg/mL (Klebsiella pneumoniae [15]) [mm]	zone of inhibition at 6.25 µg/mL (Talaromyces marneffei [16]) [mm]	zone of inhibition at 12 µg/mL (Aspergillus flavus [17]) [mm]	zone of inhibition at 12 µg/mL (Staphylococcus aureus [18]) [mm]	zone of inhibition at 12 µg/mL [20] [mm]	other results
12 (≈ 30.3 µM)	12 (≈ 30.3 µM)	6.25 (≈ 15.8 µM)	12 (≈ 30.3 µM)	6.25 (≈ 15.8 µM)	6.25 (≈ 15.8 µM)	12 (≈ 30.3 µM)	6.25 (≈ 15.8 µM)	Cc1ccc(-c2nn3c(-c4cc(Cl)cc(Cl)c4Cl)nnc3s2)cc1	–	–	–	22.6	–	16	16	16	16	11	11	11	zone of inhibition at 12 µg/mL (Escherichia coli [19]): 11 mm
6.25 (≈ 14.7 µM)	6.25 (≈ 14.7 µM)	6.25 (≈ 14.7 µM)	6.25 (≈ 14.7 µM)	6.25 (≈ 14.7 µM)	6.25 (≈ 14.7 µM)	6.25 (≈ 14.7 µM)	6.25 (≈ 14.7 µM)	COc1ccc(C2=Nn3c(nnc3-c3cc(Cl)cc(Cl)c3Cl)SC2)cc1	16	16	16	19.4	16	16	16	16	16	–	–	–	–
12 (≈ 30.3 µM)	12 (≈ 30.3 µM)	6.25 (≈ 15.8 µM)	12 (≈ 30.3 µM)	12 (≈ 30.3 µM)	6.25 (≈ 15.8 µM)	12 (≈ 30.3 µM)	6.25 (≈ 15.8 µM)	Clc1cc(Cl)c(Cl)c(-c2nnc3n2N=C(c2ccccc2)CS3)c1	–	–	–	–	–	16	16	16	–	11	11	11	zone of inhibition at 12 µg/mL (Escherichia coli [19]): 11 mm; zone of inhibition at 12 µg/mL (Talaromyces marneffei [21]): 11 mm
6.25 (≈ 13.9 µM)	6.25 (≈ 13.9 µM)	6.25 (≈ 13.9 µM)	6.25 (≈ 13.9 µM)	6.25 (≈ 13.9 µM)	6.25 (≈ 13.9 µM)	6.25 (≈ 13.9 µM)	6.25 (≈ 13.9 µM)	Clc1cc(Cl)cc(-c2nn3c(-c4cc(Cl)cc(Cl)c4Cl)nnc3s2)c1	16	16	16	–	16	16	16	16	16	–	–	–	–
